Experimental findings from ChEMBL document CHEMBL1124953, “Orally effective acid prodrugs of the beta-lactamase inhibitor sulbactam” (J Med Chem, 1990) are described below.

The structures appear in SMILES notation.

Data set [1] in a line: Area under curve (AUC) was determined. The data set is classed as ADME. Set-up: concentration or dose not given beside the values. In outline:
(§1)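 Male outbred CD rats (70-90 g), five per prodrug, given 10 mg/kg orally in CMC diluent. Orbital plexus blood into heparinized tubes, plasma sampled over 4 h. Plasma sulbactam quantified by synergistic agar-well bioassay: Pasteurella hemolytica (ATCC 43823) in Mueller-Hinton agar with ampicillin and triphenyltetrazolium chloride, 18 h at 37 °C. Standard curve 10-0.1 μg/mL in rat plasma, zone-size regression. AUC and Cmax from concentration-time plot.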

Data set [2] is described as follows: Maximum Concentration of the compound. The data set is classed as ADME, organism-based. The settings on record: in vivo. In outline: as §1

The compound `CC1(C)[C@H](C(=O)OCOC(=O)CCCC(=O)O)N2C(=O)C[C@H]2S1(=O)=O` had an area under the curve (AUC) in data set [1] of 10000 ng·h/mL. The same compound showed a peak concentration (Cmax) in data set [2] of 8200 ng/mL.

Regarding `CC1(C)[C@H](C(=O)OCOC(=O)CCCCC(=O)OCc2ccccc2)N2C(=O)C[C@H]2S1(=O)=O`, the AUC in data set [1] worked out at 2300 ng·h/mL. The Cmax in data set [2] was determined as 1600 ng/mL.

`CC1(C)[C@H](C(=O)OCOC(=O)CC(=O)O)N2C(=O)C[C@H]2S1(=O)=O`: the exposure (AUC) in data set [1] turned out to be 3500 ng·h/mL. Also, in data set [2], the peak level (Cmax) was 2000 ng/mL.

For the compound `CC1(C)[C@H](C(=O)OCOC(=O)CCCCC(=O)O)N2C(=O)C[C@H]2S1(=O)=O`, in data set [1], the exposure (AUC) was determined as 7500 ng·h/mL. For the same compound, the peak level in data set [2] (Cmax) was 5200 ng/mL.

With `CC(C)(C(=O)O)C(=O)OCOC(=O)[C@@H]1N2C(=O)C[C@H]2S(=O)(=O)C1(C)C`, the AUC in data set [1] stood at 6200 ng·h/mL. For the same compound, the peak concentration (Cmax) in data set [2] is 3900 ng/mL.

In data set [1], `CC(C)(C)C(=O)OCOC(=O)[C@@H]1N2C(=O)C[C@H]2S(=O)(=O)C1(C)C` [SULBACTAM PIVOXIL] registered an area under the curve (AUC) of 8500 ng·h/mL. In addition, the Cmax in data set [2] was determined as 6200 ng/mL.

Compound `CC1(C)[C@H](C(=O)O)N2C(=O)C[C@H]2S1(=O)=O` [SULBACTAM] yielded an AUC in data set [1] of 1400 ng·h/mL. The same compound displayed a maximum concentration (Cmax) in data set [2] of 700 ng/mL.

Usually AUC stands for concentration integrated over time. What is called Cmax is the peak of the concentration-time curve.
